# Substitutions are numbered along the chain they refer to. Numbers in names are those of the source.
# B1: MPP8 W80A: cage mutant of MPP8 chromodomain, Trp80 to alanine (protein)
# chain: MEQVAEGARVTAVPVSAADSTEELAEVEEGVGVVGEDNDAAARGAEAFGDSEEDGEDVFEVEKILDMKTEGGKVLYKVRAKGYTSDDDTWEPEIHLEDCKEVLLEFRKKIAENKAKAVRKDIQRLSLNNDIFEANSDSDQQSETKEDTSPKKKKKKLRQREEKSPDDLKKKKAKAGKLKDKSKPDLESSLESLVFDLRTKKRISEAKEELKESKKPKKDEVKETKELKKVKKGEIRDLKTKTREDPKENRKTKKEKFVESQVESESSVLNDSPFPEDDSEGLHSDSREEKQNTKSARERAGQDMGLEHGFEKPLDSAMSAEEDTDVRGRRKKKTPRKAEDTRENRKLENKNAFLEKKTVPKKQRNQDRSKSAAELEKLMPVSAQTPKGRRLSGEERGLWSTDSAEEDKETKRNESKEKYQKRHDSDKEEKGRKEPKGLKTLKEIRNAFDLFKLTPEEKNDVSENNRKREEIPLDFKTIDDHKTKENKQSLKERRNTRDETDTWAYIAAEGDQEVLDSVCQADENSDGRQQILSLGMDLQLEWMKLEDFQKHLDGKDENFAATDAIPSNVLRDAVKNGDYITVKVALNSNEEYNLDQEDSSGMTLVMLAAAGGQDDLLRLLITKGAKVNGRQKNGTTALIHAAEKNFLTTVAILLEAGAFVNVQQSNGETALMKACKRGNSDIVRLVIECGADCNILSKHQNSALHFAKQSNNVLVYDLLKNHLETLSRVAEETIKDYFEARLALLEPVFPIACHRLCEGPDFSTDFNYKPPQNIPEGSGILLFIFHANFLGKEVIARLCGPCSVQAVVLNDKFQLPVFLDSHFVYSFSPVAGPNKLFIRLTEAPSAKVKLLIGAYRVQLQ
# modifications: left off: Flag, end not stated, kept
# B2: GLP–N: N-terminal fragment of GLP (residues 191–280) containing K205 (protein)
# chain: LPAPGADVKVHRARKTMPKSVVGLHAASKDPREVREARDHKEPKEEINKNISDFGRQQLLPPFPSLHQSLPQNQCYMATTKSQTACLPFV
# modifications: left off: GST, end not stated, kept
# B3: GLP–N K205R: methylation deficient K205R mutant of GLP–N (protein, UniProt Q9H9B1 191-280, looked up, variant K205R)
# chain: B2 chain with K15R
# B4: GLP–N K205-methylated: GLP–N methylated in vitro at K205 (protein, UniProt Q9H9B1 191-280, looked up, fragment)
# chain: B2 chain
# modifications: K205 methylated
# B5: G9a: H3K9 methyltransferase G9a (protein, UniProt Q96KQ7 2-1210, looked up)
# Histone-lysine …: AAAAGAAAAAAAEGEAPAEMGALLLEKETRGATERVHGSLGDTPRSEETLPKATPDSLEPAGPSSPASVTVTVGDEGADTPVGATPLIGDESENLEGDGDLRGGRILLGHATKSFPSSPSKGGSCPSRAKMSMTGAGKSPPSVQSLAMRLLSMPGAQGAAAAGSEPPPATTSPEGQPKVHRARKTMSKPGNGQPPVPEKRPPEIQHFRMSDDVHSLGKVTSDLAKRRKLNSGGGLSEELGSARRSGEVTLTKGDPGSLEEWETVVGDDFSLYYDSYSVDERVDSDSKSEVEALTEQLSEEEEEEEEEEEEEEEEEEEEEEEEDEESGNQSDRSGSSGRRKAKKKWRKDSPWVKPSRKRRKREPPRAKEPRGVNGVGSSGPSEYMEVPLGSLELPSEGTLSPNHAGVSNDTSSLETERGFEELPLCSCRMEAPKIDRISERAGHKCMATESVDGELSGCNAAILKRETMRPSSRVALMVLCETHRARMVKHHCCPGCGYFCTAGTFLECHPDFRVAHRFHKACVSQLNGMVFCPHCGEDASEAQEVTIPRGDGVTPPAGTAAPAPPPLSQDVPGRADTSQPSARMRGHGEPRRPPCDPLADTIDSSGPSLTLPNGGCLSAVGLPLGPGREALEKALVIQESERRKKLRFHPRQLYLSVKQGELQKVILMLLDNLDPNFQSDQQSKRTPLHAAAQKGSVEICHVLLQAGANINAVDKQQRTPLMEAVVNNHLEVARYMVQRGGCVYSKEEDGSTCLHHAAKIGNLEMVSLLLSTGQVDVNAQDSGGWTPIIWAAEHKHIEVIRMLLTRGADVTLTDNEENICLHWASFTGSAAIAEVLLNARCDLHAVNYHGDTPLHIAARESYHDCVLLFLSRGANPELRNKEGDTAWDLTPERSDVWFALQLNRKLRLGVGNRAIRTEKIICRDVARGYENVPIPCVNGVDGEPCPEDYKYISENCETSTMNIDRNITHLQHCTCVDDCSSSNCLCGQLSIRCWYDKDGRLLQEFNKIEPPLIFECNQACSCWRNCKNRVVQSGIKVRLQLYRTAKMGWGVRALQTIPQGTFICEYVGELISDAEADVREDDSYLFDLDNKDGEVYCIDARYYGNISRFINHLCDPNIIPVRVFMLHQDLRFPRIAFFSSRDIRTGEELGFDYGDRFWDIKSKYFTCQCGSEKCKHSAEAIALEQSRLARLDPHPELLPELGSLPPVNT
# B6: G9a double mutant (Y1067V/Y1154F): G9a double mutant coexpressed with hDNMT3A (protein, UniProt Q96KQ7 2-1210, looked up, variant Y1067V Y1154F)
# Histone-lysine …: B5 Histone-lysine … with Y1066V, Y1153F
# What was measured:
# [1] = test system: hDNMT3A–MPP8 interaction in 293T cells; experiment: Co-immunoprecipitation of hDNMT3A and MPP8 in 293T cells; assay type: cell-based, human; details: immunoprecipitation–western
# Procedure, shortened: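 293T cells were transfected for 48 h with Myc-hDNMT3A constructs (WT or K47R; in one setup, co-expressed with HA–GLP in GLP stable-knockdown cells). IP used 1 μg anti-Myc with protein-G agarose and three washes in IPH containing 300 or 600 mM NaCl. Western used anti-Myc/MPP8; input was 1–2%.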
# [2] = test system: MPP8–GLP interaction in 293T cells; experiment: Co-immunoprecipitation of MPP8 and GLP in 293T cells; assay type: cell-based, human
# Procedure, shortened: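 293T cells (parental, or MPP8 stable knockdown for the chromodomain W80A mutant) were cotransfected with Flag-MPP8 and HA-GLP (WT, K199R, K205R or K209R) for 48 h. Lysates were immunoprecipitated with 1 μg anti-HA or anti-Flag on protein-G agarose, washed with IPH containing 300 or 600 mM NaCl, and analysed by western blot. Input was 5%.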
# [3] = test system: MPP8; experiment: In vitro GST pull-down of GLP–N with in vitro translated MPP8; assay type: binding; details: GST–GLP–N (residues 191–280), in vitro translated 35S–MPP8, autoradiography
# Procedure, shortened: (§1)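 GST–hGLP–N (residues 191–280, WT or K205R; 3 μg) was premethylated with 3 μg 6xHis–hGLP–SET (residues 955–1,298) and 1.5 mM AdoMet at 30 °C for 2 h. It was immobilised on glutathione agarose (4 °C, 1 h, 1 M NaCl buffer) and washed. Beads were incubated with in vitro translated 35S-labelled full-length MPP8 (WT or W80A) at 4 °C for 2 h, washed with 300 mM NaCl binding buffer, and analysed by SDS–PAGE autoradiography. Input was 5%.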
# [4] = biological target: GLP catalytic SET domain (Homo sapiens, UniProt Q9H9B1); experiment: In vitro methylation assay with GLP catalytic SET domain; assay type: biochemical; details: [methyl-3H]AdoMet, SDS–PAGE and fluorography / autoradiogram
# Sequence of GLP catalytic SET domain (Q9H9B1 1126-1243 limits assumed): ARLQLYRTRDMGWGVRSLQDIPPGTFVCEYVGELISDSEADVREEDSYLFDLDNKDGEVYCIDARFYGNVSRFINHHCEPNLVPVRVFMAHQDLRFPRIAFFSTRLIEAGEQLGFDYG
# Procedure, shortened: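 E. coli-expressed hG9a or hGLP SET domain (1.6 μM) was incubated with 13.0 μM substrate (mDnmt3a N-terminal fragments or other GST-tagged proteins) and 2.8 μM [methyl-3H]AdoMet in 20 mM Tris–HCl pH 8.5 at 30 °C for 8 min. Products were resolved by SDS–PAGE and detected by fluorography/autoradiography.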
# [5] = test system: MPP8–W80A; experiment: GST pull-down of GLP–N with MPP8-W80A; assay type: binding; details: in vitro translated 35S–MPP8–W80A
# Procedure, shortened: as §1
# [6] = test system: hDNMT3A K47 methylation in 293T cells; experiment: Methylation in 293T cells; assay type: cell-based, human; details: coexpression in 293T cells, metabolic labelling with 3H-Met or western blot
# Procedure, shortened: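 GLP stable knockdown 293T cells expressed Myc-hDNMT3A (WT or K47R), with or without Flag-GLP or G9a, for 36 h. Cells were starved 30 min in methionine-free medium with cycloheximide (100 μg ml−1) and chloramphenicol (40 μg ml−1), then labelled 4 h with 10 μCi ml−1 L-[methyl-3H]methionine. Myc-hDNMT3A was immunoprecipitated with anti-Myc, washed with 600 mM NaCl IPH buffer, and detected by autoradiography.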
Molecule,interaction with MPP8 in GST pull-down [3],methylation by GLP [4],interaction with MPP8–W80A in GST pull-down [5],methylation of hDNMT3A in cells [6],other results
B1,,,,,interaction of hDNMT3A with MPP8 in cells [1]: abrogate binding to hDNMT3a; MPP8–GLP interaction in cells [2]: abrogates MPP8–GLP interaction in cells
B2,a robust direct interaction between GLP–N and MPP8 was observed only when K205 methylation occurs,is methylated in vitro by recombinant GLP–SET domain,no interaction was observed,,
B3,completely lost the interaction with MPP8,completely abolishes this GLP-catalyzed methylation,no interaction was observed,,
B4,,,no interaction was observed,,
B5,,,,markedly increased,
B6,,,,failed to methylate K47,

# Reference: paper PMC3286832 (Nature Communications, 2011)
